Reference: ChEMBL document CHEMBL4715796, “Discovery of Chromane Containing Hepatitis C Virus (HCV) NS5A Inhibitors with Improved Potency against Resistance-Associated Variants” (J Med Chem, 2016)
Numbering of substitutions follows the chain as printed.

Legend:
[1] = Selectivity ratio of EC90 for inhibition of NS5A in Hepatitis C virus subtype 1b infected in human HuH7 cells assessed as reduction in viral to EC90 for inhibition of NS5A in Hepatitis C virus subtype 1a; format: cell-based
Outline: (§1)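 Fold shift calculated against the GT1a EC90, using EC90 values from the luciferase replicon assay in Huh7-derived cells.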

[2] = system: Nonstructural protein 5A (Hepatitis C virus), Q5L478 [UNDEFINED MUTATION]; experiment: Inhibition of NS5A L31V mutant in Hepatitis C virus subtype 1b
Outline: (§2)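 NS5A resistance variants engineered into GT1a-H77 or GT1b-Con1 replicons. Each variant replicon is transfected transiently by electroporation into a Huh7-derived cell line. Percent inhibition is taken from the drop in luciferase signal at each compound concentration, and EC90 is calculated from these. Values are means of at least two experiments.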

[3] = system: Hepatitis C virus subtype 1a; experiment: Inhibition of NS3 R155K mutant in Hepatitis C virus subtype 1a
[4] = Selectivity ratio of EC90 for inhibition of NS5A L31V mutant in Hepatitis C virus subtype 1b to EC90 for Selectivity ratio of EC90 for inhibition of NS5A in Hepatitis C virus subtype 1a
Outline: (§3)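 Fold shift is calculated against the GT1a EC90. The variant EC90 comes from a transient replicon assay: the NS5A variant is introduced into a GT1a-H77 or GT1b-Con1 replicon and electroporated into Huh7-derived cells. The read-out is reduced luciferase signal. EC90s are means of at least two experiments.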

[5] = Selectivity ratio of EC90 for inhibition of NS3 D168Y mutant in Hepatitis C virus subtype 1b to EC90 for Selectivity ratio of EC90 for inhibition of NS5A in Hepatitis C virus subtype 1a
[6] = system: Hepatitis C virus subtype 1a; experiment: Selectivity ratio of EC90 for inhibition of NS5A R155K mutant in Hepatitis C virus subtype 1a to EC90 for Selectivity ratio of EC90 for inhibition of NS5A in Hepatitis C virus subtype 1a
[7] = system: T1, Nonstructural protein 5A (Hepatitis C virus), Q5L478 [Y93N]; experiment: Inhibition of NS5A Y93N mutant in Hepatitis C virus subtype 1a; outline: as §2
T1 sequence (whole entry): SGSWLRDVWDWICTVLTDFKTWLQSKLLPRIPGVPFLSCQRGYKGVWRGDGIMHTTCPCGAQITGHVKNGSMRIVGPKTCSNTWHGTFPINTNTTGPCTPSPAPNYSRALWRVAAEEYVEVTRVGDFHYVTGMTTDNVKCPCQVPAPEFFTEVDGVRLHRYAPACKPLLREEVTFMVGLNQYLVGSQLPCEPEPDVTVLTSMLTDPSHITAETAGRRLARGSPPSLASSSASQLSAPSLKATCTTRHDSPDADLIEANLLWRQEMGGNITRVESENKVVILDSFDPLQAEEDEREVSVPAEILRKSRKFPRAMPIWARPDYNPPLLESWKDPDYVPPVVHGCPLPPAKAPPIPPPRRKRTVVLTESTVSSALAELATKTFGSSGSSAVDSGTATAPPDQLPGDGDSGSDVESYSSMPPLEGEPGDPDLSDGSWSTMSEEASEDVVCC

[8] = system: Hepatitis C virus subtype 1a; experiment: Selectivity ratio of EC90 for inhibition of NS5A Q30R mutant in Hepatitis C virus subtype 1a to EC90 for Selectivity ratio of EC90 for inhibition of NS5A in Hepatitis C virus subtype 1a; outline: as §3
[9] = system: T2, Nonstructural protein 5A (Hepatitis C virus), Q5L478 [Y93H]; experiment: Inhibition of NS5A Y93H mutant in Hepatitis C virus subtype 1b; outline: as §2
T2 sequence (whole entry): T1 sequence (whole entry) with N93H

[10] = system: Huh-7; experiment: Inhibition of NS5A in Hepatitis C virus subtype 1b infected in human HuH7 cells assessed as reduction in viral replication by luciferase reporter gene assay; format: cell-based
Outline: (§4)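 Transient replicon assay with GT1a-H77, GT1b-Con1 or chimeric replicons, electroporated into a Huh7-derived cell line. Percent inhibition of replication, read as a drop in luciferase signal, was calculated at each concentration to give EC90. Values are means of at least two experiments.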

[11] = system: Huh-7; experiment: Inhibition of NS5A in Hepatitis C virus subtype 2b infected in human HuH7 cells assessed as reduction in viral replication by luciferase reporter gene assay; format: cell-based; outline: as §4
[12] = system: Hepatitis C virus subtype 1a; experiment: Inhibition of NS5A Q30D mutant in Hepatitis C virus subtype 1a; outline: as §2
[13] = system: Huh-7; experiment: Inhibition of NS5A in Hepatitis C virus subtype 1a infected in human HuH7 cells assessed as reduction in viral replication by luciferase reporter gene assay; format: cell-based; outline: as §4
[14] = Selectivity ratio of EC90 for inhibition of NS5A in Hepatitis C virus subtype 4a infected in human HuH7 cells assessed as reduction in viral to EC90 for inhibition of NS5A in Hepatitis C virus subtype 1a; format: cell-based; outline: as §1
[15] = system: Hepatitis C virus subtype 1a; experiment: Selectivity ratio of EC90 for inhibition of NS5A Y93N mutant in Hepatitis C virus subtype 1a to EC90 for Selectivity ratio of EC90 for inhibition of NS5A in Hepatitis C virus subtype 1a; outline: as §3
[16] = Selectivity ratio of EC90 for inhibition of NS5A Y93H mutant in Hepatitis C virus subtype 1a infected in human HuH7 cells assessed as reduction in viral to EC90 for inhibition of NS5A in Hepatitis C virus subtype 1a; format: cell-based; outline: as §3
[17] = system: Huh-7; experiment: Inhibition of NS5A in Hepatitis C virus subtype 3a infected in human HuH7 cells assessed as reduction in viral replication by luciferase reporter gene assay; format: cell-based; outline: as §4
[18] = Selectivity ratio of EC90 for inhibition of NS5A Y93H mutant in Hepatitis C virus subtype 1b to EC90 for Selectivity ratio of EC90 for inhibition of NS5A in Hepatitis C virus subtype 1a; outline: as §3
[19] = system: Hepatitis C virus subtype 1a; experiment: Inhibition of NS3 R155K/V36M mutant in Hepatitis C virus subtype 1a
[20] = system: Hepatitis C virus subtype 1b; experiment: Inhibition of NS3 D168Y mutant in Hepatitis C virus subtype 1b
[21] = system: Nonstructural protein 5A (Hepatitis C virus), Q5L478 [UNDEFINED MUTATION]; experiment: Inhibition of NS5A L31V mutant in Hepatitis C virus subtype 1a infected in human HuH7 cells assessed as reduction in viral replication by luciferase reporter gene assay; format: cell-based; conditions: Huh-7; outline: as §2
[22] = system: Hepatitis C virus subtype 1a; experiment: Selectivity ratio of EC90 for inhibition of NS5A R155K V36 mutant in Hepatitis C virus subtype 1a to EC90 for Selectivity ratio of EC90 for inhibition of NS5A in Hepatitis C virus subtype 1a
[23] = system: Nonstructural protein 5A (Hepatitis C virus), Q5L478 [UNDEFINED MUTATION]; experiment: Inhibition of NS5A Q30R mutant in Hepatitis C virus subtype 1a; outline: as §2
[24] = Selectivity ratio of EC90 for inhibition of NS5A in Hepatitis C virus subtype 3a infected in human HuH7 cells assessed as reduction in viral to EC90 for inhibition of NS5A in Hepatitis C virus subtype 1a; format: cell-based
[25] = system: Hepatitis C virus subtype 1a; experiment: Selectivity ratio of EC90 for inhibition of NS5A Q30D mutant in Hepatitis C virus subtype 1a to EC90 for Selectivity ratio of EC90 for inhibition of NS5A in Hepatitis C virus subtype 1a; outline: as §3
[26] = Selectivity ratio of EC90 for inhibition of NS5A L31V mutant in Hepatitis C virus subtype 1a infected in human HuH7 cells assessed as reduction in viral to EC90 for inhibition of NS5A in Hepatitis C virus subtype 1a; format: cell-based; outline: as §3
[27] = system: Huh-7; experiment: Inhibition of NS5A in Hepatitis C virus subtype 4a infected in human HuH7 cells assessed as reduction in viral replication by luciferase reporter gene assay; format: cell-based; outline: as §4
[28] = Selectivity ratio of EC90 for inhibition of NS5A in Hepatitis C virus subtype 2b infected in human HuH7 cells assessed as reduction in viral to EC90 for inhibition of NS5A in Hepatitis C virus subtype 1a; format: cell-based
[29] = Cmax in male Wistar Han rats at 10 mg/kg, po administered post overnight fasting measured upto 24 hrs by LC-MS/MS analysis; format: ADME, organism-based; parameters: route oral, dose 10 mg/kg, time <=24; conditions: rat, in vivo
Outline: (§5)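 Overnight-fasted male Wistar Han rats or Beagle dogs, two animals per group, 24 h study. IV in 60% PEG200 (rat 2 mg/kg, dog 1 mg/kg). PO in 10% Tween (rat 10 mg/kg, dog 5 mg/kg). Blood sampled up to 24 h, plasma separated by centrifugation, and drug measured by LC/MS. MRT reported for the IV route.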

[30] = system: T2, Nonstructural protein 5A (Hepatitis C virus), Q5L478 [Y93H]; experiment: Inhibition of NS5A Y93H mutant in Hepatitis C virus subtype 1a infected in human HuH7 cells assessed as reduction in viral replication by luciferase reporter gene assay; format: cell-based; conditions: Huh-7; outline: as §2
[31] = Clearance in male Wistar Han rats at 2 mg/kg, iv administered post overnight fasting measured upto 24 hrs by LC-MS/MS analysis; format: ADME, organism-based; conditions: rat, in vivo; outline: as §5
[32] = Oral bioavailability in male Wistar Han rat at 10 mg/kg post overnight fasting measured upto 24 hrs by LC-MS/MS analysis; format: ADME, organism-based; conditions: in vivo; outline: as §5
[33] = Drug concentration in male Wistar Han rat at 10 mg/kg, po measured after 24 hrs by LC/MS analysis; format: ADME, organism-based; conditions: in vivo, read-out: Drug uptake; outline: as §5
[34] = Half-life in male Wistar Han rats at 2 mg/kg, iv administered post overnight fasting measured upto 24 hrs by LC-MS/MS analysis; format: ADME, organism-based; conditions: rat, in vivo; outline: as §5
[35] = AUC in male Wistar Han rats at 10 mg/kg, po administered post overnight fasting measured upto 24 hrs by LC-MS/MS analysis; format: ADME, organism-based; parameters: route oral, dose 10 mg/kg, time <=24; conditions: rat, in vivo; outline: as §5
[36] = Cytotoxicity against human HuH7 cells assessed as reduction in cell viability measured after 72 hrs by Hoechst/Alexa fluor 488 staining based Edu plus cell counting analysis; parameters: species or system Huh-7
Outline: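 Huh7 cells were seeded at 1,200 per well and treated with a 20-point twofold compound dilution series for 72 h, with EdU added for the last 18-20 h. Cells were then fixed and permeabilized, nuclei stained with Hoechst, and EdU labelled with Alexa Fluor 488 by click reaction. Plates were scanned with 405 nm (420-500 nm) and 488 nm (500-530 nm) detection, giving CC50.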

| Structure (SMILES) | Selectivity ratio [1] | EC90 [2] | Selectivity ratio [4] | EC90 [7] | Selectivity ratio [8] | EC90 [9] | EC90 [10] | EC90 [11] | EC90 [12] | EC90 [13] | Selectivity ratio [14] | Selectivity ratio [15] | Selectivity ratio [16] | EC90 [17] | Selectivity ratio [18] | EC90 [21] | EC90 [23] | Selectivity ratio [24] | Selectivity ratio [25] | Selectivity ratio [26] | also measured |
| --- | --- | --- | --- | --- | --- | --- | --- | --- | --- | --- | --- | --- | --- | --- | --- | --- | --- | --- | --- | --- | --- |
| COC(=O)N[C@H](C(=O)N1CCC[C@H]1c1ncc(-c2cc(F)c3c(c2)OC(c2ccc4c(c2)OCCC4)n2c-3cc3cc(-c4cnc([C@@H]5CCCN5C(=O)[C@@H](NC(=O)OC)C(C)C)[nH]4)ccc32)[nH]1)C(C)C (stereo partly drawn) [listing 1 of 2 here] | 1 | 0.005 nM | 2 | 0.2 nM | 7 | 0.07 nM | 0.003 nM | 0.3 nM | 0.9 nM | 0.003 nM | 1 | 67 | 167 | 0.01 nM | 23 | 0.02 nM | 0.02 nM | 3 | 300 | 7 | EC90 [3]: 0.0001 nM; Selectivity ratio [5]: 1; Selectivity ratio [6]: 1; EC90 [19]: 0.001 nM; EC90 [20]: 0.002 nM; Selectivity ratio [22]: 1; EC90 [27]: 0.002 nM; Selectivity ratio [28]: 100 |
| COC(=O)N[C@H](C(=O)N1CCC[C@H]1c1ncc(-c2cc(F)c3c(c2)OC(c2ccc4c(c2)OCCC42CC2)n2c-3cc3cc(-c4cnc([C@@H]5CCCN5C(=O)[C@@H](NC(=O)OC)C(C)C)[nH]4)ccc32)[nH]1)C(C)C.O=C(O)C(F)(F)F.O=C(O)C(F)(F)F (stereo partly drawn) | 1 | 0.005 nM | 2 | 0.9 nM | 10 | 0.02 nM | 0.004 nM | 0.2 nM | 1.2 nM | 0.003 nM | 1 | 300 | 20 | 0.01 nM | 7 | 0.006 nM | 0.03 nM | 2 | 400 | 1 | Cmax [29]: 29 nM; EC90 [30]: 0.1 nM; clearance [31]: 15 mL/min/kg; bioavailability [32]: 2%; concentration at 24 h [33]: 1 nM; half-life [34]: 8.5 h; EC90 [27]: 0.006 nM; Selectivity ratio [28]: 40; AUC at 24 h [35]: 0.24 µM·h |
| COC(=O)N[C@H](C(=O)N1CCC[C@H]1c1ncc(-c2cc(F)c3c(c2)OC(c2ccc4c(c2)OCCC4)n2c-3cc3cc(-c4cnc([C@@H]5CCCN5C(=O)[C@@H](NC(=O)OC)C(C)C)[nH]4)ccc32)[nH]1)C(C)C (stereo partly drawn) [listing 2 of 2 here] | – | – | – | – | – | – | – | – | – | – | – | – | – | – | – | – | – | – | – | – | CC50 at 72 h [36]: > 50000 nM |
